# Measured values: ChEMBL document CHEMBL1132298, “Synthesis and antimalarial activity of cyclic peroxides, 1,2,4,5, 7-pentoxocanes and 1,2,4,5-tetroxanes” (J Med Chem, 1999)
# Test system: FM3A
# Experiment: In vitro cytotoxicity in mouse mammary tumor FM3A cells
# Type: functional, cell-based
row,Compound,EC50
1,c1ccc(C23CCCC(OOC(C4CCCCC4)OO2)O3)cc1 (stereo not given),10000 nM
2,C[C@@H]1CC[C@H]2[C@@H](C)C(=O)O[C@@H]3O[C@@]4(C)CC[C@@H]1[C@]32OO4 [ARTEMISININ],10000 nM
3,CC(C)(C)C1OOC2CCCC(c3ccccc3)(OO1)O2 (stereo not given),26000 nM
4,CCC(CC)C1OOC2CCCC(c3ccccc3)(OO1)O2 (stereo not given),33000 nM
5,Fc1ccc(C23CCCC(OOC(C4CCCCC4)OO2)O3)cc1 (stereo not given),2500 nM
6,Fc1ccc(C23CCCC(OOC(c4ccccc4)OO2)O3)cc1 (stereo not given),8100 nM
7,CCCCCCCC1OOC2CCCC(c3ccccc3)(OO1)O2 (stereo not given),12000 nM
8,C1CCC([C@H]2OO[C@H](C3CCCCC3)OO2)CC1,11000 nM
9,FC(F)(F)c1ccccc1C1OOC(c2ccccc2C(F)(F)F)OO1 (stereo not given),3000 nM
10,Fc1ccc(C2OOC3CCCC(c4ccccc4)(OO2)O3)cc1 (stereo not given),17000 nM
11,Fc1ccc(C2OOC3CCCC(c4ccc(F)cc4)(OO2)O3)cc1 (stereo not given),9000 nM
12,COc1ccc(C(=O)CCCC2OOC3CCCC(c4ccc(OC)cc4)(OO2)O3)cc1 (stereo not given),18000 nM
13,c1ccc(C2OOC3CCCC(c4ccccc4)(OO2)O3)cc1 (stereo not given),50000 nM

# Test system: FM3A
# Experiment: In vitro cytotoxicity in mouse mammary tumor FM3A cells; Nontoxic at a 1*10^-4 M concentration.
# Type: functional, cell-based
row,Compound,EC50
1,COc1ccc(C(=O)CCC[C@H]2OO[C@H](CCCC(=O)c3ccc(OC)cc3)OO2)cc1,Not toxic
2,c1ccc(C[C@H]2OO[C@H](Cc3ccccc3)OO2)cc1,Not toxic
3,O=C(CCC[C@H]1OO[C@H](CCCC(=O)c2ccccc2)OO1)c1ccccc1,Not toxic
4,O=C(CCCC1OOC2CCCC(c3ccc(F)cc3)(OO1)O2)c1ccc(F)cc1 (stereo not given),Not toxic
5,CCCCCCC[C@H]1OO[C@H](CCCCCCC)OO1,Not toxic
6,c1ccc([C@H]2OO[C@H](c3ccccc3)OO2)cc1,Not toxic
7,O=C(CCC[C@H]1OO[C@@H](CCCC(=O)c2ccccc2)OO1)c1ccccc1,Not toxic
8,O=C(CCCC1OOC2CCCC(c3ccccc3)(OO1)O2)c1ccccc1 (stereo not given),Not toxic
9,Fc1ccc(C2OOC(c3ccc(F)cc3)OO2)cc1 (stereo not given),Not toxic
10,O=C(CCC[C@H]1OO[C@H](CCCC(=O)c2ccc(F)cc2)OO1)c1ccc(F)cc1,Not toxic
11,COc1ccc(C2OOC(c3ccc(OC)cc3)OO2)cc1 (stereo not given),Not toxic
12,FC(F)(F)c1ccc(C2OOC(c3ccc(C(F)(F)F)cc3)OO2)cc1 (stereo not given),Not toxic

# Test system: Mus musculus
# Experiment: In vivo antimalarial activity against Plasmodium berghei NK 65 in mice (Mus musculus) at 20 mg/kg/day
# Type: functional
# Summary of the method: (§1)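 Male ICR mice, 5 weeks old, 22-25 g, five per group. Infected iv (tail vein) with 1 × 10⁶ P. berghei NK 65 parasitized erythrocytes in 0.2 mL 0.9% NaCl. Compound in DMSO given ip once daily on days 0-3, first dose 2 h after inoculation. Controls were DMSO-dosed. Day-4 parasitemia counted on Giemsa tail-blood smears (1 × 10⁴ RBCs). Percent suppression relative to controls, mean of five mice.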
row,Compound,Growth inhibition
1,c1ccc(C23CCCC(OOC(C4CCCCC4)OO2)O3)cc1 (stereo not given),0%
2,C[C@@H]1CC[C@H]2[C@@H](C)C(=O)O[C@@H]3O[C@@]4(C)CC[C@@H]1[C@]32OO4 [ARTEMISININ],93%
3,CCC(CC)C1OOC2CCCC(c3ccccc3)(OO1)O2 (stereo not given),15%
4,C1CCC([C@H]2OO[C@H](C3CCCCC3)OO2)CC1,50%
5,O=C(CCC[C@H]1OO[C@H](CCCC(=O)c2ccccc2)OO1)c1ccccc1,30%
6,O=C(CCCC1OOC2CCCC(c3ccc(F)cc3)(OO1)O2)c1ccc(F)cc1 (stereo not given),0%
7,c1ccc([C@H]2OO[C@H](c3ccccc3)OO2)cc1,6%
8,Fc1ccc(C2OOC(c3ccc(F)cc3)OO2)cc1 (stereo not given),50%
9,O=C(CCC[C@H]1OO[C@H](CCCC(=O)c2ccc(F)cc2)OO1)c1ccc(F)cc1,0%

# Test system: Mus musculus
# Experiment: In vivo antimalarial activity against Plasmodium berghei NK 65 in mice (Mus musculus) at 50 mg/kg/day
# Type: functional
# Summary of the method: as §1
row,Compound,Growth inhibition
1,c1ccc(C23CCCC(OOC(C4CCCCC4)OO2)O3)cc1 (stereo not given),15%
2,C[C@@H]1CC[C@H]2[C@@H](C)C(=O)O[C@@H]3O[C@@]4(C)CC[C@@H]1[C@]32OO4 [ARTEMISININ],100%
3,CCC(CC)C1OOC2CCCC(c3ccccc3)(OO1)O2 (stereo not given),18%
4,C1CCC([C@H]2OO[C@H](C3CCCCC3)OO2)CC1,96%
5,O=C(CCC[C@H]1OO[C@H](CCCC(=O)c2ccccc2)OO1)c1ccccc1,40%
6,O=C(CCCC1OOC2CCCC(c3ccc(F)cc3)(OO1)O2)c1ccc(F)cc1 (stereo not given),0%
7,c1ccc([C@H]2OO[C@H](c3ccccc3)OO2)cc1,50%
8,Fc1ccc(C2OOC(c3ccc(F)cc3)OO2)cc1 (stereo not given),90%
9,O=C(CCC[C@H]1OO[C@H](CCCC(=O)c2ccc(F)cc2)OO1)c1ccc(F)cc1,30%

# Test system: Plasmodium falciparum
# Experiment: In vitro antimalarial activity against chloroquine-sensitive Plasmodium falciparum FCR3; Not toxic at 100uM
# Type: functional, organism-based
row,Compound,EC50
1,FC(F)(F)c1ccc(C2OOC(c3ccc(C(F)(F)F)cc3)OO2)cc1 (stereo not given),Not toxic

# Test system: FM3A
# Experiment: Selectivity index as EC50 FM3A /EC50 Plasmodium falciparum
# Type: functional
row,Compound,Selectivity
1,c1ccc(C23CCCC(OOC(C4CCCCC4)OO2)O3)cc1 (stereo not given),48
2,COc1ccc(C(=O)CCC[C@H]2OO[C@H](CCCC(=O)c3ccc(OC)cc3)OO2)cc1,>5
3,CC(C)(C)C1OOC2CCCC(c3ccccc3)(OO1)O2 (stereo not given),2
4,c1ccc(C[C@H]2OO[C@H](Cc3ccccc3)OO2)cc1,>7
5,CCC(CC)C1OOC2CCCC(c3ccccc3)(OO1)O2 (stereo not given),65
6,Fc1ccc(C23CCCC(OOC(C4CCCCC4)OO2)O3)cc1 (stereo not given),17
7,Fc1ccc(C23CCCC(OOC(c4ccccc4)OO2)O3)cc1 (stereo not given),4
8,C1CCC([C@H]2OO[C@H](C3CCCCC3)OO2)CC1,55
9,O=C(CCC[C@H]1OO[C@H](CCCC(=O)c2ccccc2)OO1)c1ccccc1,>250
10,O=C(CCCC1OOC2CCCC(c3ccc(F)cc3)(OO1)O2)c1ccc(F)cc1 (stereo not given),>141
11,CCCCCCC[C@H]1OO[C@H](CCCCCCC)OO1,>67
12,FC(F)(F)c1ccccc1C1OOC(c2ccccc2C(F)(F)F)OO1 (stereo not given),5
13,c1ccc([C@H]2OO[C@H](c3ccccc3)OO2)cc1,>91
14,O=C(CCC[C@H]1OO[C@@H](CCCC(=O)c2ccccc2)OO1)c1ccccc1,>8
15,O=C(CCCC1OOC2CCCC(c3ccccc3)(OO1)O2)c1ccccc1 (stereo not given),>77
16,Fc1ccc(C2OOC(c3ccc(F)cc3)OO2)cc1 (stereo not given),>200
17,Fc1ccc(C2OOC3CCCC(c4ccccc4)(OO2)O3)cc1 (stereo not given),6
18,O=C(CCC[C@H]1OO[C@H](CCCC(=O)c2ccc(F)cc2)OO1)c1ccc(F)cc1,>169
19,Fc1ccc(C2OOC3CCCC(c4ccc(F)cc4)(OO2)O3)cc1 (stereo not given),5
20,COc1ccc(C(=O)CCCC2OOC3CCCC(c4ccc(OC)cc4)(OO2)O3)cc1 (stereo not given),19
21,COc1ccc(C2OOC(c3ccc(OC)cc3)OO2)cc1 (stereo not given),>127
22,c1ccc(C2OOC3CCCC(c4ccccc4)(OO2)O3)cc1 (stereo not given),36

# Test system: Plasmodium falciparum
# Experiment: Antiparasitic activity against Plasmodium falciparum FCR-3
row,Compound,EC50
1,c1ccc(C23CCCC(OOC(C4CCCCC4)OO2)O3)cc1 (stereo not given),210 nM
2,C[C@@H]1CC[C@H]2[C@@H](C)C(=O)O[C@@H]3O[C@@]4(C)CC[C@@H]1[C@]32OO4 [ARTEMISININ],7.8 nM
3,COc1ccc(C(=O)CCC[C@H]2OO[C@H](CCCC(=O)c3ccc(OC)cc3)OO2)cc1,20000 nM
4,CC(C)(C)C1OOC2CCCC(c3ccccc3)(OO1)O2 (stereo not given),17000 nM
5,c1ccc(C[C@H]2OO[C@H](Cc3ccccc3)OO2)cc1,14000 nM
6,CCC(CC)C1OOC2CCCC(c3ccccc3)(OO1)O2 (stereo not given),510 nM
7,Fc1ccc(C23CCCC(OOC(C4CCCCC4)OO2)O3)cc1 (stereo not given),150 nM
8,Fc1ccc(C23CCCC(OOC(c4ccccc4)OO2)O3)cc1 (stereo not given),2900 nM
9,CCCCCCCC1OOC2CCCC(c3ccccc3)(OO1)O2 (stereo not given),1500 nM
10,C1CCC([C@H]2OO[C@H](C3CCCCC3)OO2)CC1,200 nM
11,O=C(CCC[C@H]1OO[C@H](CCCC(=O)c2ccccc2)OO1)c1ccccc1,400 nM
12,O=C(CCCC1OOC2CCCC(c3ccc(F)cc3)(OO1)O2)c1ccc(F)cc1 (stereo not given),710 nM
13,CCCCCCC[C@H]1OO[C@H](CCCCCCC)OO1,1500 nM
14,FC(F)(F)c1ccccc1C1OOC(c2ccccc2C(F)(F)F)OO1 (stereo not given),600 nM
15,c1ccc([C@H]2OO[C@H](c3ccccc3)OO2)cc1,1100 nM
16,O=C(CCC[C@H]1OO[C@@H](CCCC(=O)c2ccccc2)OO1)c1ccccc1,12000 nM
17,O=C(CCCC1OOC2CCCC(c3ccccc3)(OO1)O2)c1ccccc1 (stereo not given),1300 nM
18,Fc1ccc(C2OOC(c3ccc(F)cc3)OO2)cc1 (stereo not given),500 nM
19,Fc1ccc(C2OOC3CCCC(c4ccccc4)(OO2)O3)cc1 (stereo not given),2800 nM
20,O=C(CCC[C@H]1OO[C@H](CCCC(=O)c2ccc(F)cc2)OO1)c1ccc(F)cc1,510 nM
21,Fc1ccc(C2OOC3CCCC(c4ccc(F)cc4)(OO2)O3)cc1 (stereo not given),1900 nM
22,COc1ccc(C(=O)CCCC2OOC3CCCC(c4ccc(OC)cc4)(OO2)O3)cc1 (stereo not given),930 nM
23,COc1ccc(C2OOC(c3ccc(OC)cc3)OO2)cc1 (stereo not given),790 nM
24,c1ccc(C2OOC3CCCC(c4ccccc4)(OO2)O3)cc1 (stereo not given),1400 nM
